# High-throughput results as filed in PubChem.
# Sampled rows, rich in hits. Any-hit rate of the full collection: about 1.3%.
# RBBP9 inh – human RBBP9 hydrolase inhibition | O75884 | recombinant RBBP9, FP-Rh probe fluorescence polarization | inhibition, % at 7.94 µM | 220,000 compounds, 0.2% hits | AID 1515;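 active = inhibition above the campaign mean of all tested compounds plus 3 SD, cut at about 14% in these data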;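 note: plate controls were DMSO wells with RBBP9 for no effect and wells lacking RBBP9 protein for full effect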
#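 system = RBBP9 protein | input = RBBP9 at 2.5 µM in dispensed solution, before mixing | measured by = fluorescence polarization (mP), excitation 525 nm, emission 598 nm | incubation = enzyme-compound preincubation 30 min, then probe labeling 45 min, 25 °C | buffer or medium = Tris-NaCl-Pluronic buffer, pH 8.0 | compound = single dose 7.94 µM | also added = FP-Rh probe, 375 nM dispensing solution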
# PME-1 primary – blocks human protein phosphatase methylesterase 1; Q9Y570; recombinant PME-1, FP-Rh probe fluorescence polarization; inhibition, % at 5.9 µM; 320,000 compounds, 0.53% hits;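 active = inhibition above the campaign mean of all compounds plus 3 SD, cut at about 26% in these data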;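 note: competitive labeling of PME-1 active site by serine hydrolase directed probe; 0% = PME-1 with DMSO and 100% = wells lacking PME-1 enzyme; inhibitors block probe labeling so polarization falls and inhibition rises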
# LYPLA2 counter – LYPLA2 (human) inhibition in PME1 counter-screen; O95372; recombinant LYPLA2, FP-Rh probe fluorescence polarization; inhibition, % at 5.9 µM; 320,000 compounds, 0.38% hits;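 active = inhibition above the screen-wide mean plus 3 SD, limit set per campaign, cut at about 26% in these data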;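 note: 0% = LYPLA2 with DMSO and 100% = wells lacking LYPLA2 enzyme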
# Target sequence (O95372 whole entry, looked up): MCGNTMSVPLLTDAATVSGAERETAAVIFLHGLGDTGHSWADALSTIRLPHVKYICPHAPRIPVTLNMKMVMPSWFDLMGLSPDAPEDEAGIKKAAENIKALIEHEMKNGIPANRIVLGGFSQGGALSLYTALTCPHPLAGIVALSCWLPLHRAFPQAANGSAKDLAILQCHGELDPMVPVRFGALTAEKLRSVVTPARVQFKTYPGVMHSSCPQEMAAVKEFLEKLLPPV
# PAD4 inh – PAD4 (human) enzyme inhibition; AID 485272; 330,000 compounds, 0.41% hits; inhibition, % at 6.36 µM; recombinant PAD4, RCA probe fluorescence polarization; Q9UM07;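 active = percent inhibition above a cutoff equal to the mean of all tested compounds plus 3 SD, cut at about 15% in these data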;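 note: 0% = PAD4 with RCA probe and DMSO and 100% = probe without PAD4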
# Fam108B inh – blocks mouse Fam108B hydrolase in RBBP9 counter-screen | recombinant Fam108B, FP-Rh probe fluorescence polarization | 300,000 compounds, 0.33% hits | inhibition, % at 9.51 µM;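 active = inhibition above the screen mean inhibition plus 3 SD, computed separately per campaign, cut at about 18% in these data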;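 note: inhibitors lower polarization as less probe binds the enzyme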
# LYPLA1 counter – blocks human lysophospholipase 1, a PME1 counter-screen; AID 2174; 320,000 compounds, 0.16% hits; inhibition, % at 5.9 µM; recombinant LYPLA1, FP-Rh probe fluorescence polarization; O75608;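 active = inhibition above the mean of all tested compounds plus 3 SD, set per campaign, cut at about 14% in these data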;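 note: inhibitors block serine hydrolase probe labeling of LYPLA1 so polarization falls; 0% = enzyme with DMSO and 100% = wells lacking LYPLA1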
# Target sequence (O75608 whole entry, looked up): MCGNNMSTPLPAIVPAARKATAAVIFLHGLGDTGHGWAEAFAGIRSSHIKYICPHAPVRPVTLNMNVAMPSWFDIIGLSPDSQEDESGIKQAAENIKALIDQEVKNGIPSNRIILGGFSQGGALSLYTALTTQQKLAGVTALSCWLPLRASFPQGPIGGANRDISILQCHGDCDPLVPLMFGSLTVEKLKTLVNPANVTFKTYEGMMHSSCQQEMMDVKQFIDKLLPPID
# Fam108b inh conf – confirmation of mouse Fam108b serine hydrolase inhibitors | 930 compounds, 44% hits | recombinant Fam108b, FP-Rh probe fluorescence polarization | AID 1978 | inhibition, % at 9.51 µM | shares compounds with Fam108B inh;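 active = inhibition above a limit from the primary screen, the mean over all compounds plus 3 SD, cut at about 19% in these data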;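 note: 0% = median of active Fam108b wells and 100% = catalytically dead S170A mutant; inhibitors free the probe so polarization falls as inhibition rises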
# Fam108b inh – mouse ABHD17B inhibition. recombinant Fam108b, gel-based ABPP, fluorophosphonate probe. shares compounds with Fam108B inh. inhibition, % at 20 µM. 260 compounds, 44% hits; in the data active = inhibition above about 40%
# Active calls of the source: *; . = not tested or not shown.
SMILES,RBBP9 inh,PME-1 primary,LYPLA2 counter,PAD4 inh,Fam108B inh,LYPLA1 counter,Fam108b inh conf,others
O=C(O)C1Nc2c(Cl)cc(Cl)cc2C2C=CCC12 (stereo not drawn),.,-6.4,17.8,-4.0,32.7*,1.8,23.6*,
COc1ccc(/C=N\NC(=O)c2cc(O)c(O)c(O)c2)cc1COc1ccc(C(=O)OCC(C)C)cc1,.,42.5*,-17.8,-12.1,27.5*,-28.1,30.9*,
COC(=O)C1CN(C(=O)COc2ccccc2)c2ccccc2O1 (stereo not drawn),.,-2.6,1.3,-2.6,-4.8,2.3,.,
CCc1cc(C(=O)OC)c(NC(=O)CN2CCN(C(=O)C3CCCO3)CC2)s1 (stereo not drawn),.,7.8,6.9,3.1,0.0,0.6,.,
O=C(CSc1nc2ccccc2s1)NCCOc1ccc(Cl)cc1,-6.0,-4.9,1.4,-1.0,-1.6,-3.4,.,
O=C(N/N=C/c1cn(-c2cccs2)nc1-c1ccccc1)c1ccccc1Br,-12.4,-53.6,-58.8,-7.2,-30.8,-28.6,.,
Cc1cccc(Nc2nc(-c3ccc(O)cc3O)cs2)n1,.,20.6,-1.0,-0.2,21.4*,-6.6,11.0,
CCOc1ccc2[nH]c(C(=O)N/N=C/c3ccccc3OC)cc2c1,.,-1.1,-10.7,-0.6,21.4*,-3.4,-13.5,
O=c1c2c3c(sc2n(CCN2CCOCC2)c(=O)n1Cc1ccco1)CCCCC3,-8.3,-1.4,6.5,1.1,20.4*,-5.0,16.3,
COc1cc2c(c(OC)c1OC)-c1ccc(N(C)CC(OC)OC)c(=O)cc1[C@@H](NC(C)=O)CC2,.,5.4,5.0,-2.0,19.4*,-1.7,-7.1,
O=C(NCc1ccccc1)c1sc(=S)n2c1[nH]c(=O)c1ccccc12,-4.9,11.4,5.1,-5.2,39.6*,-3.3,54.6*,Fam108b inh=0.0
Cc1cc(NC(=O)c2cccc(S(=O)(=O)N3c4ccccc4CC3C)c2)no1 (stereo not drawn),-12.5,1.0,3.6,3.1,-2.3,-3.8,.,
Nc1cc(Cl)nc(N/N=C/c2c(O)ccc3ccccc23)n1,4.0,31.7*,-3.3,-2.0,28.1*,3.2,2.3,
N#C/C(N=Nc1ccccc1O)=N\Nc1ccccc1O,.,31.9*,4.2,3.4,38.8*,-4.6,39.9*,Fam108b inh=0.0
COc1ccc(Cn2c(O)c(C=Nc3ccc(O)cc3)c3ccccc3c2=O)cc1,-5.1,21.2,3.3,0.7,30.7*,4.0,18.1,
CC(=O)Nc1ccc(Br)c2ccccc12,-3.9,-0.1,6.0,2.4,1.6,1.4,.,
CCCCc1c(C)c2ccc(OCC(C)=O)cc2oc1=O,-7.0,-6.4,-4.3,-3.1,-0.2,-3.2,.,
O=C(CSc1nnc(NC2CCCCC2)s1)Nc1ccc2c(c1)C(=O)c1ccccc1C2=O,-1.5,9.3,1.2,2.9,42.1*,-5.8,2.5,
Nc1nonc1N/N=C/c1c(O)ccc2ccccc12,0.2,29.7*,-38.7,0.9,23.7*,-28.7,6.5,
O=C(O)c1cccc(-c2ccc(/C=c3/sc4nc5ccccc5n4c3=O)o2)c1,-10.1,-10.8,4.4,-1.8,25.3*,10.4,9.1,
CCN(CC)c1nc(N)c2c(N)n(-c3ccccc3C)c(=S)c(C#N)c2c1C#N,2.6,10.3,10.2,-1.3,20.2*,2.7,7.2,
Oc1ccccc1N=N/C(=N/Nc1ccccc1O)c1ccccc1,.,5.3,5.7,3.5,10.6,0.2,.,
COc1ccc(NN=C(C=NO)C(=O)c2ccc(OC)cc2)cc1,.,.,.,.,.,.,.,Fam108b inh=0.0
O=C(NCc1ccccn1)c1ccc(CNS(=O)(=O)c2cccc(Cl)c2)cc1,-6.9,7.2,13.1,-0.1,1.0,4.6,.,
C#CCn1cc(/C=N/Nc2nc3ccccc3[nH]2)c2ccccc21,0.8,24.9,5.9,3.5,30.0*,3.7,20.6*,
O=C(O)CCC(=O)Nc1ccc(Br)c(Cl)c1,-5.6,-4.3,-5.2,-1.1,-5.7,-3.5,.,
